Bioassay records: PubChem, Johns Hopkins Ion Channel Center
This is a sample that favours compounds with a hit; in the whole collection about 3.7% have one here.
KCNK9 inh: blocks the human KCNK9 two-pore domain potassium channel | AID 488922 | actives 1.2% (n = 310,000) | HEK293 KCNK9, FluxOR thallium flux fluorescence; active compounds read low | B-score at 10 µM | Q9NPC2;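 active means ratio B-score over 3 SD below the library mean, with starting fluorescence within 5 SD of its mean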;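 further: negative B-score means less thallium flux so channel inhibition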
KCNK3 inh: human KCNK3 channel inhibition, primary screen; O14649; CHO-KCNK3 thallium flux, FluxOR fluorescence; active compounds read low; B-score at 10 µM; actives 0.84% (n = 340,000); AID 602410;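 active means B-score under library mean minus 4 SD, starting fluorescence ratio at most library mean plus 5 SD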;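 further: more negative B-score means stronger inhibition of thallium flux through KCNK3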
KCNQ1 inh: human KCNQ1 channel inhibition | actives 1.3% (n = 310,000) | B-score at 10 µM | AID 2642 | CHO-K1 KCNQ1, FluxOR thallium flux fluorescence; active compounds read high | P51787;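 active means compounds whose thallium flux B-score, printed positive for inhibition, exceeds three library SD while starting fluorescence stays within three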;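 further: channel opened by potassium depolarization with thallium stimulus after 20 min compound exposure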
Kir21 inh: inhibitors of mouse Kir2.1 inward-rectifier potassium channel; HEK293-Kir2.1, FluxOR thallium flux fluorescence; active compounds read low; B-score at 10 µM; actives 0.85% (n = 310,000);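 active means fluorescence ratio B-score at or below minus 3 SD of library scores, with starting-brightness B-score within 2 SD, cut at about -4.2 in these data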;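 further: channel flux triggered by added potassium and thallium sulfate stimulus; B-score of peak minus minimum fluorescence over baseline after thallium stimulus; more negative B-score means stronger Kir2.1 block with less thallium influx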
Target sequence (P35561 whole entry, looked up): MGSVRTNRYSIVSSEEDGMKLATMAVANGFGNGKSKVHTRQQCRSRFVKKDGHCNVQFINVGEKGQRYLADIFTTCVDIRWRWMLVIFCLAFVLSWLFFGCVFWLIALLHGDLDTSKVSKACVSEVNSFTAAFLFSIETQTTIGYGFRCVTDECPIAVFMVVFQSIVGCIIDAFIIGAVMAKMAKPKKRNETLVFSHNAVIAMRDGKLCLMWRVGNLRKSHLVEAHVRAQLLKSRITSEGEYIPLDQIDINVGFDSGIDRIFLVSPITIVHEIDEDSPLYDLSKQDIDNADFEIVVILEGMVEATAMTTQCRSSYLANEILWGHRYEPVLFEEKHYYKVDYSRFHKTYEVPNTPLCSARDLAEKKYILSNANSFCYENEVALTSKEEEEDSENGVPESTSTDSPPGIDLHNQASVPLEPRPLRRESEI
KCNQ1 pot: potentiators or activators of human KCNQ1 potassium channel | P51787 | CHO-K1 KCNQ1, thallium flux FluxOR fluorescence; active compounds read high | B-score at 10 µM | actives 0.35% (n = 310,000);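 active means fluorescence ratio B-score, a plate-corrected score, at least three library SD, with initial intensity B-score within 5 SD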
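Schedule – 37 °C overnight plating, 90-min dark dye load, 20-min compound pretreatment · System – stable KCNQ1 CHO-K1 line · Probe or stimulus – thallium- and potassium-containing depolarizing buffer · Measured by – kinetic FluxOR fluorescence, 10 s baseline plus 110 s post-stimulus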
hERG protect: hERG (human) protection from proarrhythmic block; CHO-hERG, FluxOR thallium flux, dofetilide IC70 present; activation (rescue from dofetilide block), less the hit threshold, % at 10 µM; actives 0.51% (n = 310,000); AID 1511;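 active means activation above the mean of controls blocked by dofetilide plus 5 SD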;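 further: thallium influx through hERG after potassium depolarization seen as dye fluorescence rise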
KCNK9 inh conf: confirmation of human KCNK9 potassium channel inhibitors | shares compounds with KCNK9 inh | HEK293 KCNK9 cells, FluxOR thallium flux fluorescence | inhibition, % at 10 µM | actives 43% (n = 4,900) | AID 492992;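 active means thallium signal inhibited by more than 5 SD of the compound-free buffer control wells, on both duplicate plates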
Kir21 sel: mouse Kir2.1 off-target activity of KCNK9 modulators. shares compounds with KCNK9 inh. Kir2.1 cells, FluxOR thallium flux fluorescence. inhibition, % at 10 µM. actives 4% (n = 4,900). AID 492993;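 active means thallium signal drop more than 5 SD beyond the mean of the no-compound control wells, seen in both duplicate plates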;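 further: signal is fluorescence rise after thallium addition divided by baseline fluorescence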
HEK293 Tl ctr: non-induced cell nonspecific activity of KCNK9 modulators; shares compounds with KCNK9 inh; non-induced KCNK9-HEK293, FluxOR thallium flux; inhibition, % at 10 µM; actives 40% (n = 4,900); AID 492997;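 active means thallium signal drop beyond 5 SD of the untreated control mean, on both duplicate plates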
Hits are given with their value; n = inactive; x = not tested or not shown.

SMILES	KCNK9 inh	KCNK3 inh	KCNQ1 inh	Kir21 inh	KCNQ1 pot	hERG protect	KCNK9 inh conf	Kir21 sel	HEK293 Tl ctr
Cc1ccc(S(=O)(=O)c2ccc(C)cc2)cc1	n	n	n	n	n	n	x	x	x
COc1cc2c(cc1OC)CN(C(=O)c1cc(S(=O)(=O)N3CCOCC3)c(Cl)cc1Cl)CC2	n	n	n	n	n	n	x	x	x
O=S(=O)(NCC(c1ccco1)N1CCN(c2ccccc2F)CC1)c1ccc2c(c1)OCCO2 (stereo not drawn)	n	n	n	n	n	n	x	x	x
Cc1cccc(OC(C)C(=O)Nc2ccc(S(=O)(=O)N3CCCC3)cc2)c1 (stereo not drawn)	n	n	n	n	n	n	x	x	x
CCN(C(=O)COC(=O)c1cccs1)c1c(N)n(Cc2ccccc2)c(=O)[nH]c1=O	n	n	n	n	n	n	x	x	x
CC(=O)NCCn1c(C)cc2ccccc21	n	n	n	n	n	n	x	x	x
COc1cccc(C(=O)/C=C/c2ccc(N3CCCCC3)c([N+](=O)[O-])c2)c1	-8.3	n	n	n	n	n	36%	n	35%
Cc1ccc(NC(=O)c2cc(N3C(=O)C=CC3=O)ccc2Cl)cc1C	n	n	n	n	n	n	x	x	x
S=C(Nc1ccccc1)Nc1ccc(OCc2ccc(Cl)cc2Cl)cc1	n	n	n	n	n	n	x	x	x
COc1ccc(C(=O)N2c3cc4c(cc3C(C)=CC2(C)C)OCO4)cc1	-11.1	n	n	n	n	n	26.5%	n	42.5%
COc1cccc(CC(NC(C)=O)C(=O)NC2CCN(S(=O)(=O)c3ccc(NC(C)=O)cc3)CC2)c1OC (stereo not drawn)	n	n	n	n	n	n	x	x	x
CCCCNC(=O)CSc1nc(Cc2ccccc2)nc2ccccc12	n	n	n	n	n	n	x	x	x
Cc1ccc(CNC(=O)CNC(=O)[C@@H]2Cc3ccccc3CN2)cc1	n	n	n	n	n	n	x	x	x
C#Cc1cccc(C(=O)N2CCCC(C(=O)c3ccc(OC)cc3C)C2)c1 (stereo not drawn)	n	n	n	-4.3	n	n	n	n	n
CC(NC(=O)CCSCc1ccccc1F)c1ccccc1 (stereo not drawn)	n	n	n	n	n	n	x	x	x
O=C(c1cccs1)N1CCc2c([nH]c3ccccc23)C1c1ccccn1 (stereo not drawn)	-9	n	n	n	n	n	n	n	n
O=C(c1ccccc1)N1N=C(c2cccs2)CC1c1ccccc1O (stereo not drawn)	n	n	n	n	n	n	x	x	x
CCOC(=O)c1ccc(NC(=O)C2C3CCCCC32)cc1 (stereo not drawn)	-9.42	n	n	n	n	n	n	n	n
Cc1cccc(N2CCN(C(=O)c3ccc4ccccc4c3)CC2C)c1 (stereo not drawn)	x	n	x	x	x	x	x	x	x
Cc1ccc2nc(NNC(=O)c3ccc(S(=O)(=O)N4CCc5ccccc5C4)cc3)sc2c1	n	n	7	n	n	n	n	n	n
NS(=O)(=O)c1ccc(CCNC/C=C/c2ccccc2)cc1	n	n	n	n	n	n	x	x	x
CCCCC(CC)C(=O)Nc1cccc(SC)c1 (stereo not drawn)	-9.4	n	n	n	n	n	30%	n	n
C(=C\n1nnc2ccccc21)/c1ccc[nH]1	n	n	n	n	n	n	x	x	x
O=C(NCc1ccccc1)C1=C[C@H](c2ccc(Br)cc2)C[C@H](OCCCCO)O1	n	n	n	n	n	n	n	n	n
COc1cc(C=O)ccc1Oc1nc(Nc2ccc(F)cc2F)nc(N2CCOCC2)n1	n	n	n	n	n	n	x	x	x
SMILES	KCNK9 inh	KCNK3 inh	KCNQ1 inh	Kir21 inh	KCNQ1 pot	hERG protect	KCNK9 inh conf	Kir21 sel	HEK293 Tl ctr
COc1ccc(-c2oc(NC(=O)c3ccc(C)cc3)c(C#N)c2-c2ccc(OC)cc2)cc1	n	n	n	n	n	n	x	x	x
CCOc1ccc(/C=C2\SC(=S)NC2=O)cc1OC	n	n	n	n	n	n	x	x	x
Cc1ccc(C(c2nnnn2Cc2cccs2)N2CCN(Cc3ccc4c(c3)OCO4)CC2)cc1 (stereo not drawn)	-12	n	n	n	n	n	n	n	32%
CCOC(=O)C1(CCCc2ccccc2)CCN(C(=O)Cc2nonc2C)CC1	n	n	n	n	n	n	n	n	n
CC(C)=CCC[C@](C)(O[C@@H]1O[C@H](CO[C@@H]2O[C@H](CO)[C@@H](O)[C@H](O)[C@H]2O)[C@@H](O)[C@H](O)[C@H]1O)C1CC[C@]2(C)C1C(=O)CC1[C@@]3(C)CC[C@H](O[C@H]4O[C@@H](CO)[C@H](O)[C@@H](O)[C@@H]4O)C(C)(C)C3CC[C@]12C (stereo partly drawn)	x	n	x	x	x	x	x	x	x
CN(Cc1ccccc1)C(=O)COC(=O)c1ccccc1NS(=O)(=O)c1cccc(N)c1	n	n	n	n	n	n	x	x	x
Cc1ccc(Cl)c(OCCN2CCc3ccccc3C2)c1	n	n	n	n	n	n	n	n	n
COc1cc(NC(=O)c2cc3ccccc3cc2O)c(OC)cc1Cl	n	n	n	n	n	n	x	x	x
Cc1ccc(N(C(=O)Nc2ccccc2)C2=NCCC2)cc1	n	n	n	n	n	n	x	x	x
COc1ccc(C2/C=C\CN3CCC[C@H]3C(=O)N2Cc2ccc(F)cc2)cc1 (stereo partly drawn)	x	n	x	x	x	x	x	x	x
COc1ccc(C)cc1-n1nnnc1SCC(=O)NC1CCCC1	x	n	x	x	x	x	x	x	x
O=C(Cn1cccc1C(=O)c1ccccc1)NCCCN1CCOCC1	n	n	n	n	n	n	x	x	x
COc1ccc(C(=O)COC(=O)c2nc3nccc(C)n3n2)cc1F	x	n	x	x	x	x	x	x	x
O=C(CCc1c[nH]c2ccccc12)N1CCN(S(=O)(=O)c2ccccc2)CC1	n	n	n	n	n	n	x	x	x
CCCCNC(=O)C(=O)N/N=C/c1ccc(OCc2ccccc2)cc1	n	n	n	n	n	n	x	x	x
O=C(O)c1ccc(-c2nc(-c3ccccc3)c(-c3cccs3)[nH]2)cc1	n	n	n	n	n	n	x	x	x
COc1cccc(C(=O)Nc2ccc(-c3nnc(-c4ccco4)o3)cc2)c1	n	n	n	n	n	n	x	x	x
COc1ccc(-c2cc(C)no2)cc1S(=O)(=O)NCCc1ccco1	n	n	n	n	n	n	x	x	x
CCOc1cc(/C=C2\C(=N)N3N=CSC3=NC2=O)ccc1OS(=O)(=O)c1ccccc1	n	n	n	-5	n	n	n	n	n
Cc1ccc(C)c(-c2csc(NC(=O)C3=COCCO3)n2)c1	-8.32	n	n	n	n	n	n	n	38.5%
